According to PMC7092849 (Biochemical and Biophysical Research Communications, 2018):
Entries after “also recorded” stand apart in the source; their conditions may differ. Non-standard residues stand in square brackets, D forms with d. No end group written: not given here. Hyp = O=C(O)[C@@H]1C[C@@H](O)CN1

B1: T16: recombinant 480aa protein, 16 tandem repeats of the triple-helix fragment of hCOL3A1, Gly483-Pro512 (C1P) (protein)
chain: GERGAPGFRGPAGPNGIPGEKGPAGERGAPGERGAPGFRGPAGPNGIPGEKGPAGERGAPGERGAPGFRGPAGPNGIPGEKGPAGERGAPGERGAPGFRGPAGPNGIPGEKGPAGERGAPGERGAPGFRGPAGPNGIPGEKGPAGERGAPGERGAPGFRGPAGPNGIPGEKGPAGERGAPGERGAPGFRGPAGPNGIPGEKGPAGERGAPGERGAPGFRGPAGPNGIPGEKGPAGERGAPGERGAPGFRGPAGPNGIPGEKGPAGERGAPGERGAPGFRGPAGPNGIPGEKGPAGERGAPGERGAPGFRGPAGPNGIPGEKGPAGERGAPGERGAPGFRGPAGPNGIPGEKGPAGERGAPGERGAPGFRGPAGPNGIPGEKGPAGERGAPGERGAPGFRGPAGPNGIPGEKGPAGERGAPGERGAPGFRGPAGPNGIPGEKGPAGERGAPGERGAPGFRGPAGPNGIPGEKGPAGERGAP
modifications: left off: thioredoxin, end not stated, state not stated

Legend:
3T3 cells [1] = type: cell-based, mouse
3T3 cells [2] = assay: Cytotoxicity assay; type: cell-based, mouse; conditions: CCK-8, up to 1 mg/ml, Fig. 4D
Procedure, shortened: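 Mouse fibroblast BALB 3T3 cells were exposed to a recombinant collagen III tandem-repeat protein or collagen-derived peptides at concentrations up to 1000 μg/ml. Viability was read with CCK-8 following the manufacturer's manual. CC50 was the intended read-out.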

crystal structure = biological target: the molecule itself; assay: crystal structure

Row | Molecule | cell adhesion activity (relative cell adhesion rate) (3T3 cells [1]) | cytotoxicity (3T3 cells [2]) | stoichiometry N (crystal structure)
1 | C1P: native hCOL3A1 peptide, Gly483-Pro512 (GERGAPGFRGPAGPNGIPGEKGPAGERGAP) | the most potent cell adhesion activity; also recorded: much stronger cell adhesion activity than that of Type I collagen |  | 
2 | bovine serum albumin [BSA, reference compound] | no significant adhesion activity |  | 
3 | B1 | very strong cell adhesion activity | No obvious cytotoxicity | 
4 | P[Hyp]GP[Hyp]GP[Hyp]GFRGPAGPNGIPGP[Hyp]GP[Hyp]GP[Hyp]G [host-guest peptide C3Pa, (Pro-Hyp-Gly)3-FRGPAGPNGIPG-(Pro-Hyp-Gly)3] |  |  | 3
